ChEMBL document CHEMBL4118046, “Chemistry of Renieramycins. 17. A New Generation of Renieramycins: Hydroquinone 5-O-Monoester Analogues of Renieramycin M as Potential Cytotoxic Agents against Non-Small-Cell Lung Cancer Cells” (J Nat Prod, 2017)

Assays:
[1] = tested on: NCI-H292; assay: Cytotoxicity against human NCI-H292 cells after 72 hrs by MTT assay; assay type: functional, cell-based; conditions: NCI-H292, 72 h
Summary of the method: (§1)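 Metastatic human NSCLC lines H292 and H460, obtained from ATCC, were tested for viability by MTT assay following a previously published protocol. Cisplatin and doxorubicin served as positive controls. IC50 values are reported.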

[2] = tested on: NCI-H460; assay: Cytotoxicity against human NCI-H460 cells after 72 hrs by MTT assay; assay type: functional, cell-based; conditions: NCI-H460, 72 h; summary of the method: as §1

Compound | IC50 [1] | IC50 [2]
COc1cccc2c1C(=O)c1c(O)c3c(c(O)c1C2=O)C[C@@](O)(C(=O)CO)C[C@@H]3O[C@H]1C[C@H](N)[C@H](O)[C@H](C)O1 [DOXORUBICIN] | 351 nM | 34 nM
C/C=C(/C)C(=O)OC[C@H]1c2c(O)c(OC)c(C)c(OC(=O)/C=C/c3ccccc3)c2C[C@H]2[C@H]3C4=C(C[C@H]([C@H](C#N)N12)N3C)C(=O)C(C)=C(OC)C4=O | 12 nM | 11 nM
C/C=C(/C)C(=O)OC[C@H]1c2c(O)c(OC)c(C)c(OC(=O)OC)c2C[C@H]2[C@H]3C4=C(C[C@H]([C@H](C#N)N12)N3C)C(=O)C(C)=C(OC)C4=O | 11 nM | 14 nM
C/C=C(/C)C(=O)OC[C@H]1c2c(O)c(OC)c(C)c(OC(=O)CNC(=O)OC(C)(C)C)c2C[C@H]2[C@H]3C4=C(C[C@H]([C@H](C#N)N12)N3C)C(=O)C(C)=C(OC)C4=O | 10 nM | 6 nM
C/C=C(/C)C(=O)OC[C@H]1c2c(O)c(OC)c(C)c(OC(=O)CCCCC)c2C[C@H]2[C@H]3C4=C(C[C@H]([C@H](C#N)N12)N3C)C(=O)C(C)=C(OC)C4=O | 16 nM | 15 nM
C/C=C(/C)C(=O)OC[C@H]1c2c(c(OC(C)=O)c(C)c(OC)c2OC(C)=O)C[C@H]2[C@H]3C4=C(C[C@H]([C@H](C#N)N12)N3C)C(=O)C(C)=C(OC)C4=O | 28 nM | 25 nM
C/C=C(/C)C(=O)OC[C@H]1c2c(O)c(OC)c(C)c(OC(=O)[C@H](C)NC(=O)OC(C)(C)C)c2C[C@H]2[C@H]3C4=C(C[C@H]([C@H](C#N)N12)N3C)C(=O)C(C)=C(OC)C4=O | 24 nM | 16 nM
C/C=C(/C)C(=O)OC[C@H]1c2c(O)c(OC)c(C)c(OC(=O)c3ccc4ncccc4c3)c2C[C@H]2[C@H]3C4=C(C[C@H]([C@H](C#N)N12)N3C)C(=O)C(C)=C(OC)C4=O | 54 nM | 45 nM
C/C=C(/C)C(=O)OC[C@H]1c2c(O)c(OC)c(C)c(OC(=O)CCC)c2C[C@H]2[C@H]3C4=C(C[C@H]([C@H](C#N)N12)N3C)C(=O)C(C)=C(OC)C4=O | 6.7 nM | 5.6 nM
C/C=C(/C)C(=O)OC[C@H]1c2c(O)c(OC)c(C)c(OC(=O)c3cnc4ccccc4c3)c2C[C@H]2[C@H]3C4=C(C[C@H]([C@H](C#N)N12)N3C)C(=O)C(C)=C(OC)C4=O | 111 nM | 22 nM
C/C=C(/C)C(=O)OC[C@H]1c2c(O)c(OC)c(C)c(OC(=O)c3cccnc3)c2C[C@H]2[C@H]3C4=C(C[C@H]([C@H](C#N)N12)N3C)C(=O)C(C)=C(OC)C4=O | 59 nM | 20 nM
C/C=C(/C)C(=O)OC[C@H]1c2c(O)c(OC)c(C)c(O)c2C[C@H]2[C@H]3c4c(O)c(OC)c(C)c(O)c4C[C@H]([C@H](C#N)N12)N3C | 1.7 nM | 1.1 nM
C/C=C(/C)C(=O)OC[C@H]1c2c(O)c(OC)c(C)c(OC(=O)c3ccc(Br)cc3)c2C[C@H]2[C@H]3C4=C(C[C@H]([C@H](C#N)N12)N3C)C(=O)C(C)=C(OC)C4=O | 21 nM | 14 nM
C/C=C(/C)C(=O)OC[C@H]1c2c(O)c(OC)c(C)c(OC(=O)CCCC)c2C[C@H]2[C@H]3C4=C(C[C@H]([C@H](C#N)N12)N3C)C(=O)C(C)=C(OC)C4=O | 36 nM | 26 nM
COC1=C(C)C(=O)C2=C(C1=O)[C@@H]1[C@@H]3CC4=C(C(=O)C(OC)=C(C)C4=O)[C@H](CO)N3[C@@H](C#N)[C@@H](C2)N1C | 217 nM | 164 nM
C/C=C(/C)C(=O)OC[C@H]1c2c(c(O)c(C)c3c2OCO3)C[C@H]2[C@H]3C4=C(C[C@H]([C@H](C#N)N12)N3C)C(=O)C(C)=C(OC)C4=O | 61 nM | 36 nM
C/C=C(/C)C(=O)OC[C@H]1c2c(O)c(OC)c(C)c(OC(=O)c3ccc(-c4ccccc4)cc3)c2C[C@H]2[C@H]3C4=C(C[C@H]([C@H](C#N)N12)N3C)C(=O)C(C)=C(OC)C4=O | 71 nM | 54 nM
COc1cc2c(cc1O)CCN[C@]21CS[C@@H]2c3c(OC(C)=O)c(C)c4c(c3[C@H](COC1=O)N1[C@@H]2[C@H]2c3c(cc(C)c(OC)c3O)C[C@H]([C@@H]1C#N)N2C)OCO4 | 1.6 nM | 1.2 nM
C/C=C(/C)C(=O)OC[C@H]1c2c(O)c(OC)c(C)c(OC(=O)/C=C/c3cccnc3)c2C[C@H]2[C@H]3C4=C(C[C@H]([C@H](C#N)N12)N3C)C(=O)C(C)=C(OC)C4=O | 57 nM | 52 nM
C/C=C(/C)C(=O)OC[C@H]1c2c(O)c(OC)c(C)c(OC=O)c2C[C@H]2[C@H]3C4=C(C[C@H]([C@H](C#N)N12)N3C)C(=O)C(C)=C(OC)C4=O | 12 nM | 9.7 nM
C/C=C(/C)C(=O)OC[C@H]1c2c(O)c(OC)c(C)c(OC(=O)/C=C/c3ccc(F)cc3)c2C[C@H]2[C@H]3C4=C(C[C@H]([C@H](C#N)N12)N3C)C(=O)C(C)=C(OC)C4=O | 63 nM | 17 nM
C/C=C(/C)C(=O)OC[C@H]1c2c(O)c(OC)c(C)c(OC(=O)CC)c2C[C@H]2[C@H]3C4=C(C[C@H]([C@H](C#N)N12)N3C)C(=O)C(C)=C(OC)C4=O | 2.3 nM | 5.1 nM
C/C=C(/C)C(=O)OC[C@H]1c2c(O)c(OC)c(C)c(OC(C)=O)c2C[C@H]2[C@H]3C4=C(C[C@H]([C@H](C#N)N12)N3C)C(=O)C(C)=C(OC)C4=O | 3 nM | 3.6 nM
C/C=C(/C)C(=O)OC[C@H]1C2=C(C[C@H]3[C@H]4C5=C(C[C@@H]([C@H](C#N)N13)N4C)C(=O)C(C)=C(OC)C5=O)C(=O)C(C)=C(OC)C2=O [RENIERAMYCIN M] | 24 nM | 6.5 nM
C/C=C(/C)C(=O)OC[C@H]1c2c(O)c(OC)c(C)c(OC(=O)c3ccccn3)c2C[C@H]2[C@H]3C4=C(C[C@H]([C@H](C#N)N12)N3C)C(=O)C(C)=C(OC)C4=O | 103 nM | 26 nM
C/C=C(/C)C(=O)OC[C@H]1c2c(O)c(OC)c(C)c(OC(=O)c3ccncc3)c2C[C@H]2[C@H]3C4=C(C[C@H]([C@H](C#N)N12)N3C)C(=O)C(C)=C(OC)C4=O | 20 nM | 11 nM
